Measurements from different studies.
Compare with care: the assays were run in different laboratories.
Read-out: cell growth or viability

SMILES | cell line | technique | time | notes | quantity | result
Nc1nc2c(ncn2COCCO)c(=O)[nH]1 | HEL | – | 72 h | – | CC50 | > 440 µM
COc1cc(N)c(NS(=O)(=O)c2ccc(N(C)C)cc2)cc1OC | HeLa | XTT | 72 h | – | IC50 | > 100 µM
C=CC1=C(C)c2cc3[nH]c(cc4nc(cc5[nH]c(cc1n2)c(C)c5CCC(=O)O)C(CCC(=O)O)=C4C)c(C)c3C=C | RPE-1 | resazurin | 4 h | dark | IC50 | > 100 µM
COc1ccc(S(=O)(=O)Nc2cc(OC)c(NC(=O)CCl)cc2OC)cc1 | HeLa | XTT | 72 h | – | IC50 | 2.4 µM
CCOP(=O)(OCC)[C@@H]1C[C@@H](n2cc(-c3nccn3C)nn2)ON1C | HEL | – | 72 h | – | CC50 | > 100 µM
Cc1nc2ccc(Cl)cn2c1C(=O)N1CCN(Cc2cn(-c3cccc(Cl)c3)nn2)CC1 | HeLa | resazurin | – | – | CC50 | > 100 µM
CCOP(=O)(OCC)[C@@H]1C[C@H](n2cc(C(=O)OC)nn2)ON1C (relative stereo) | HEL | – | 72 h | – | CC50 | > 100 µM
COc1ccc(-n2cc(CN3CCN(C(=O)c4c(C)nc5cc(C)ccn45)CC3)nn2)c([N+](=O)[O-])c1 | HeLa | resazurin | – | – | CC50 | > 100 µM
CCOP(=O)(OCC)[C@@H]1C[C@@H](n2cc(-c3ccccn3)nn2)ON1C (racemic) | HeLa | – | 72 h | – | CC50 | > 250 µM
COC(=O)c1cc(N)cc(NS(=O)(=O)c2ccc(OC)cc2)c1 | HeLa | XTT | 72 h | – | IC50 | 20 µM
Cc1nc2ccc(Cl)cn2c1C(=O)N1CCN(Cc2cn(-c3ccccc3)nn2)CC1 | HeLa | resazurin | – | – | CC50 | > 100 µM
COc1ccc(NS(=O)(=O)c2ccc(N(C)C=O)cc2)cn1 | HeLa | XTT | 72 h | – | IC50 | > 100 µM
COc1ccc(-n2cc(CN3CCN(C(=O)c4c(C)nc5ccc(Cl)cn45)CC3)nn2)c([N+](=O)[O-])c1 | HeLa | resazurin | – | – | CC50 | > 100 µM
